Experimental findings from ChEMBL document CHEMBL1144904, “Isoquine and related amodiaquine analogues: a new generation of improved 4-aminoquinoline antimalarials” (J Med Chem, 2003) are described below.

Assay [1] concerns Plasmodium falciparum. Nature of the assay: In vitro antimalarial activity against Plasmodium falciparum HB. It counts as functional, organism-based. An outline of the steps: (§1)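 Parasites kept in continuous culture in human erythrocytes in RPMI 1640 with 25 mM HEPES, 32 mM NaHCO3 and 10% human serum, gassed 3% O2/4% CO2/93% N2. 48-h assay at 2% parasitemia, 0.5% haematocrit, drugs from DMSO stocks diluted in medium, triplicate. [3H]-hypoxanthine added at 24 h, further 24 h at 37 °C, scintillation counting. IC50 by probit interpolation of log dose–response.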

Assay [2] has as its system Plasmodium falciparum. Briefly: In vitro antimalarial activity against chloroquine-resistant Plasmodium falciparum K1. It is filed as functional, organism-based. The method, boiled down: as §1
The subject of the next assay is Plasmodium yoelii. Briefly: […] against Plasmodium yoelii NS in peter 4-day assay. It counts as functional. The conditions noted are these: 96 h, in the assay text read “In vivo” for “In vitro”. The method, boiled down: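 Male CD-1 mice (n = 5 per dose group) infected ip with 10^6 parasitized erythrocytes in PBS. Oral gavage dosing at time 0 (2 h post-inoculation) and on days 1, 2 and 3, at 25, 10, 3, 1, 0.3 and 0.1 mg/kg. On day 4, Giemsa-stained tail-blood films were read microscopically for parasite density, and ED50 was derived.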

A word on the IC50: it is the point on the concentration scale where inhibition reaches its midpoint. A low value points to higher potency. One may read the ED50 as the midpoint of the dose-response relation. Read a high ED50 as a need for a large dose.

As to `Oc1cc(Nc2ccnc3cc(Cl)ccc23)ccc1CN1CCCC1`, the concentration for half-maximal inhibition (IC50) with Plasmodium falciparum [1] came to 28.4 nM; with Plasmodium falciparum [2], 21.8 nM.
The like results for `CC(C)NCc1ccc(Nc2ccnc3cc(Cl)ccc23)cc1O` were, in that order, 20.2 nM and 26.2 nM.
Regarding `Oc1cc(Nc2ccnc3cc(Cl)ccc23)ccc1CN1CCOCC1`, the IC50 in the assay on Plasmodium falciparum [1] worked out at 97.2 nM; in the assay on Plasmodium falciparum [2], 112 nM.
The like results for `CCNCc1ccc(Nc2ccnc3cc(Cl)ccc23)cc1O` [DESETHYL ISOQUINE] were, in that order, 16.2 nM and 32.4 nM.
`CCN(CC)Cc1ccc(Nc2ccnc3cc(Cl)ccc23)cc1O` gave an IC50 in the assay with Plasmodium falciparum [1] of 9.02 nM.
`CCN(CC)Cc1ccc(Nc2ccnc3cc(Cl)ccc23)cc1O` [ISOQUINE] displayed an ED50 in the assay on Plasmodium yoelii of 2.65 mg/kg.
With `Oc1cc(Nc2ccnc3cc(Cl)ccc23)ccc1CN1CCCCC1`, the IC50 came out at 9.07 nM in the assay with Plasmodium falciparum [1] and 20.3 nM in the assay with Plasmodium falciparum [2].
Consider `CCCCN(CCCC)Cc1ccc(Nc2ccnc3cc(Cl)ccc23)cc1O`, for which the IC50 in the assay with Plasmodium falciparum [1] came to 51.9 nM; with Plasmodium falciparum [2], 37.2 nM.
With `CCCN(CCC)Cc1ccc(Nc2ccnc3cc(Cl)ccc23)cc1O`, the results for the IC50 with Plasmodium falciparum [1] and in the assay with Plasmodium falciparum [2] were 19.8 nM and 30.6 nM, respectively.
Consider `CC(C)(C)NCc1ccc(Nc2ccnc3cc(Cl)ccc23)cc1O` [GSK-369796], for which the results for the IC50 in the assay with Plasmodium falciparum [1] and with Plasmodium falciparum [2] were 30 nM and 32.8 nM, respectively.
Take `CN(C)Cc1ccc(Nc2ccnc3cc(Cl)ccc23)cc1O`: the IC50 stood at 14.8 nM in the assay on Plasmodium falciparum [1] and 18.6 nM with Plasmodium falciparum [2].
With `CCN(CC)Cc1cc(Nc2ccnc3cc(Cl)ccc23)ccc1O.Cl`, the half-inhibitory concentration (IC50) in the assay on Plasmodium falciparum [2] turned out to be 15.1 nM. In the assay on Plasmodium yoelii, this molecule came in with a median effective dose (ED50) of 7.65 mg/kg.
